Results taken from ChEMBL document CHEMBL2331266, “Five-membered iminocyclitol α-glucosidase inhibitors: synthetic, biological screening and in silico studies” (Bioorg Med Chem, 2013).

Experiments:
[1] = Inhibition of Saccharomyces cerevisiae alpha-glucosidase using p-nitrophenyl-alpha-D-[…] as substrate after 20 mins by UV/Vis spectrophotometric analysis
Procedure, shortened: (§1)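 Baker's yeast α-glucosidase at 0.04 U/mL in 0.1 M phosphate buffer, pH 6.7. Substrate was 2 mM p-nitrophenyl-α-D-glucopyranoside; the optimized Km was 0.258 mM. Inhibitors were dissolved in 2% DMSO in the same buffer and tested at up to 46 mM. Activity was read as the p-nitrophenol released. Five replicates per sample.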

[2] = tested on: Saccharomyces cerevisiae; assay: Inhibition of Saccharomyces cerevisiae alpha-glucosidase using p-nitrophenyl-alpha-D-[…] as substrate at = / >10.9 mM after 20 mins by UV/Vis spectrophotometric analysis; procedure, shortened: as §1
[3] = tested on: Saccharomyces cerevisiae; assay: Inhibition of Saccharomyces cerevisiae alpha-glucosidase using p-nitrophenyl-alpha-D-[…] as substrate at 25 mM after 20 mins by UV/Vis spectrophotometric analysis; procedure, shortened: as §1

Row | SMILES | IC50 [1] [mM] | inhibition [2] [%] | inhibition [3] [%]
1 | O[C@H]1CN(Cc2ccccc2)C[C@@H]1O | 38 | > 50 | –
2 | O[C@H]1CNC[C@@H]1O | 10.9 | > 50 | –
3 | C[C@H]1O[C@H](O[C@H]2[C@H](O)[C@@H](O)[C@@H](O[C@H]3[C@H](O)[C@@H](O)C(O)O[C@@H]3CO)O[C@@H]2CO)[C@H](O)[C@@H](O)[C@@H]1N[C@H]1C=C(CO)[C@@H](O)[C@H](O)[C@H]1O (stereo partly specified) [ACARBOSE] | 25 | – | –
4 | CC(=O)O[C@H]1CNC[C@@H]1OC(C)=O | 12.5 | > 50 | 80
5 | CC(=O)O[C@@H]1CNC[C@H]1OC(C)=O | – | – | 40
6 | O[C@@H]1CN(Cc2ccccc2)C[C@H]1O | 25 | > 50 | –
